Compound activity deposited in PubChem BioAssay by The Scripps Research Institute Molecular Screening Center.
PRMT1 inh: PRMT1 methyltransferase inhibitors, primary screen, biochemical, fluorescence polarization. hit rate 1.3% among 370,000. inhibition, % at 2.79 µM. recombinant PRMT1, activity-based probe fluorescence polarization. Protein arginine N-methyltransferase 1 (Homo sapiens), Q99873. AID 652257, 2013;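 active means inhibition above about 21% made by adding two undisclosed values, limit read from the data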
SIAE inh: human SIAE inhibitors, primary screen, biochemical, fluorescence polarization, FP-Rh probe, 1536-well HTS. Sialate O-acetylesterase (Homo sapiens), Q9HAT2. SIAE FP-Rh probe binding. inhibition, % at 9.66 µM. hit rate 0.69% among 370,000. AID 1053197, 2014;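 active means inhibition above a cutoff: mean of compounds within the control limits plus 3 SD of those, cut at about 17% in these data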
TCR-CD3 inh: inhibitors of human TCR-CD3 interaction, primary screen, biochemical, fluorescence, TAMRA-labeled TCR probe; T-cell receptor (TCR); inhibition, % at 9.4 µM; hit rate 0.37% among 360,000; in the data active means inhibition above about 19%;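 further: recombinant mutant TCR 2C K166C tagged with TAMRA read by polarization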
HTRA1 inhibitor: HTRA1 serine protease inhibitors, primary screen, biochemical, fluorescence polarization, HTS; Q92743; recombinant HTRA1, FP-rhodamine activity-based probe; inhibition, % at 5.96 µM; hit rate 0.5% among 340,000; in the data active means inhibition above about 36%
mABHD4 FP: ABHD4 inhibitors, primary screen, biochemical, fluorescence polarization, mouse; purified mABHD4, FP-Rh probe fluorescence polarization; inhibition, % at 8.92 µM; hit rate 0.54% among 370,000; AID 720543, 2013;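 active means inhibition exceeding the mean over every tested compound plus 3 SD, cut at about 30% in these data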
Target sequence (Q8VD66 whole entry, looked up): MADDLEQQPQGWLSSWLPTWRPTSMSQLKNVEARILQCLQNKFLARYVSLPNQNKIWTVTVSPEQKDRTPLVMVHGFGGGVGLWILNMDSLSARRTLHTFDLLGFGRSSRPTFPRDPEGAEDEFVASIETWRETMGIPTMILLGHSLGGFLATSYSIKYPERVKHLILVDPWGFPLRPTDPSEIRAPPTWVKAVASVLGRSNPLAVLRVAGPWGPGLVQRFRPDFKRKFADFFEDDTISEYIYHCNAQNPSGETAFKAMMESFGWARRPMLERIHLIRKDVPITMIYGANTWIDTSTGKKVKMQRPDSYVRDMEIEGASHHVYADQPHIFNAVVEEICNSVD
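Test system: mABHD4 protein; Read-out basis: % inhibition; Incubation: 45 min + 60 min at 25 °C; Repeats: single replicate; Technique: fluorescence polarization with parallel and perpendicular emission, 525/598 nm; Compound: 8.92 µM, single dose; Benchmarks: full inhibition S159A mutant plus DMSO, zero as sample-well median.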
PRMT1 confirm: PRMT1 methyltransferase inhibitors, confirmation, biochemical, fluorescence polarization, triplicate. inhibition, % at 2.79 µM. recombinant His-PRMT1, activity-based probe fluorescence polarization. shares compounds with PRMT1 inh. hit rate 42% among 3,300. AID 687036, 2013;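 active means mean inhibition across replicates above the hit cutoff derived for the earlier primary screen, cut at about 22% in these data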
Of the large screens only hits and unclear results are named; the others gave an inactive call (follow-up assays come after a bar, where shown). The list is not random: actives were taken first. Their share in the collection is about 2.6%.

CCN1CCN(C(=S)c2ccc(O)cc2)CC1	PRMT1 inh 81 | PRMT1 confirm 52
Cc1cccc(NC(=O)CSc2ncnc3sc4c(c23)CCCC4)c1	none (no result: TCR-CD3 inh, HTRA1 inhibitor)
COc1ccc(N2C(=O)CC(Sc3nnc(-c4ccccc4F)n3C)C2=O)cc1 (stereo unspecified)	PRMT1 inh 36 | PRMT1 confirm 48
Cc1ccc(SC2=C(N(C)C)C(=O)c3ccccc3C2=O)cc1	PRMT1 inh 52 | PRMT1 confirm 49
Cc1oc(=O)c(NC(=O)c2ccc(Cl)cc2)cc1C(=O)c1ccccc1	PRMT1 inh 42 | PRMT1 confirm inactive
CN1CCN(C(=S)c2ccc(Br)cc2)CC1	PRMT1 inh 41 | PRMT1 confirm 44
COC(=O)CNc1ccc2c(c1)OCO2	PRMT1 inh 36 | PRMT1 confirm inactive
CN(C)c1ccc(/C=N\NC(=S)SCN2C(=O)C3CCC(C)(C2=O)C3(C)C)cc1 (stereo unspecified)	PRMT1 inh 43 | PRMT1 confirm inactive
C1CSC2(N1)C1CC3CC(C1)CC2C3 (stereo unspecified)	PRMT1 inh 51 | PRMT1 confirm 35
COc1ccccc1CNC(=O)C(=O)Nc1nccs1	none
c1ccc2sc(-c3ccncc3)nc2c1	none
CCN1C(=O)/C(=C/C=C2/Sc3ccc4ccccc4c3N2CCO)SC1=S	PRMT1 inh 44 | PRMT1 confirm inactive
NNC(=O)C(Cc1cnc[nH]1)NC(=O)OCc1ccccc1 (stereo unspecified)	none
Cc1ccc(N2C(=O)CC(SCC(=O)Nc3ccc(S(N)(=O)=O)cc3)C2=O)cc1 (stereo unspecified)	PRMT1 inh 53 | PRMT1 confirm 66
Cc1noc(C)c1S(=O)(=O)Nc1ccc2c(c1)C(=O)N([C@H](C)CO)C[C@H](C)[C@@H](CN(C)C(=O)NC1CCCCC1)O2	none
O=C(O)c1cc(-c2ccc(-c3ccc(F)cc3)o2)nc2ccccc12	PRMT1 inh 86 | PRMT1 confirm 27
O=C1C=CC(=O)N1c1ccccc1N1C(=O)C=CC1=O	PRMT1 inh 93 | PRMT1 confirm 90
O=C(Cn1nc(-c2ccccc2)c2ccccc2c1=O)NCCO	none
COc1ccc(NC(=O)C(CC(=O)O)Cc2ccc(Cl)cc2)cc1 (stereo unspecified)	none
O=C(NC1CCCCCC1)c1ccc[nH]c1=S	PRMT1 inh 49 | PRMT1 confirm inactive
CC(=O)C1=C(S(=O)(=O)c2ccc(C)cc2)CS(=O)(=O)C1	PRMT1 inh 76 | PRMT1 confirm 89
Cc1ccc2oc(C(=O)N(C)Cc3ccc(C)o3)c(C)c2c1	PRMT1 inh 51 | PRMT1 confirm 64
CCN(CC)C(=O)CC[C@@H]1CC[C@]2(CCCN(C(=O)C3CCCCC3)C2)O1	none (no result: TCR-CD3 inh, HTRA1 inhibitor)
CCN(CC(=O)Nc1ccccc1C(F)(F)F)C(=O)c1cccc(N2C(=O)CCC2=O)c1	none
O=C1CC(Sc2nnc(-c3ccccc3)o2)C(=O)N1c1ccccc1 (stereo unspecified)	PRMT1 inh 68 | PRMT1 confirm 60
COc1cc(OC)cc(C(=O)NCC(C)NC(=O)c2cc(OC)cc(OC)c2)c1 (stereo unspecified)	none
CCOc1ccc(OCCC(=O)NNC(=O)c2cc(OC)c(OC)c(OC)c2)cc1	none
COC(=O)[C@]12C[C@H](CC(=O)NCc3cccc4ccccc34)C(=O)N(Cc3ccc4c(c3)OCO4)C1=C[C@H](COCc1ccccc1)O[C@@H]2C	none (no result: HTRA1 inhibitor)
Cc1ccc2ccc(C(Nc3ccccn3)c3ccccc3)c(O)c2n1 (stereo unspecified)	none
N#Cc1c(N)sc(=S)c2c1CCCC2	PRMT1 inh 28 | PRMT1 confirm inactive
N#CC1(NC(=O)COC(=O)Cc2c[nH]c3ccccc23)CCCCC1	none
CCCNC(=O)c1cc(C2CCCN(S(=O)(=O)c3cccc4cccnc34)C2)on1 (stereo unspecified)	none (no result: HTRA1 inhibitor)
COc1ccc(N2C(=O)CC(Sc3nc4ccccc4s3)C2=O)cc1 (stereo unspecified)	PRMT1 inh 35 | PRMT1 confirm inactive
CCCCCCC(=O)N(O)C1CC(=O)N(c2ccc(F)cc2)C1=O (stereo unspecified)	PRMT1 inh 70 | PRMT1 confirm 97
Cc1ccc2nc(C(C)(C)C)c(Cc3ccsc3)n2c1	none (no result: HTRA1 inhibitor)
CCCC(=O)NC1=C(Cl)C(=O)c2ccccc2C1=O	PRMT1 inh 95 | PRMT1 confirm 94
O=C(NCc1ccc(Cl)cc1)C1CCC(=O)N(C2CCCCCC2)C1 (stereo unspecified)	none
CCOc1ccc(/C=C/C(=O)N(C)CC(=O)Nc2cccc(F)c2)cc1OCC	none
COc1cccc(/C=N/NC(=O)C(=O)N2CCCCCC2)c1OC	none
